For 51 compounds, IC50 and Activity results are on record in ChEMBL document CHEMBL4152308, “Synthesis and biological evaluation of novel 2-oxo-1,2-dihydroquinoline-4-carboxamide derivatives for the treatment of esophageal squamous cell carcinoma” (Eur J Med Chem, 2018).

The subject of test [1] is KYSE-70 cell line. The test can be described thus: Antiproliferative activity against human KYSE-70 cells after 72 hrs by MTT assay. Format: functional, cell-based. The following applies: KYSE-70, 72 h. In a few lines: (§1)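 Cells grown as monolayers at 37 °C, 5% CO2, mycoplasma-checked, in exponential phase. Cells seeded in 96-well plates, 24 h attachment, then compound added for 72 h. MTT 0.3 mg/mL for 3 h at 37 °C, DMSO solubilization, absorbance at 570 nm. Inhibition = (1 − A/C) × 100%. IC50 from log(concentration) vs % inhibition plot; triplicate wells, SD from ≥3 independent experiments.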

For test [2], the system named is KYSE-410. The test can be described thus: Antiproliferative activity against human KYSE410 cells after 72 hrs by MTT assay. Format: functional, cell-based. The following applies: KYSE-410, 72 h. In a few lines:
as §1
On the technique in general: Formazan colour is commonly taken as a measure of viable cells.

Test [3] concerns OVCAR-8. Description: Antiproliferative activity against human OVCAR8 cells after 72 hrs by MTT assay. Format: functional, cell-based. To be noted: OVCAR-8, 72 h. Summed up: as §1
Test [4] has as its system SK-OV-3. The test can be described thus: Antiproliferative activity against human SKOV3 cells after 72 hrs by MTT assay. Format: functional, cell-based. The following applies: SK-OV-3, 72 h. Summed up:
as §1

Test [5] has as its system MIA PaCa-2. The test can be described thus: Antiproliferative activity against human MIAPaCa2 cells after 72 hrs by MTT assay. The following applies: MIA PaCa-2, 72 h. Format: functional, cell-based. Summed up:
as §1

Test [6] concerns KYSE-410. Description: Cell cycle arrest in human KYSE410 cells assessed as accumulation at G2 phase at 1 uM after 24 to 48 hrs by propidium iodide staining based flow cytometry (reference value: 12.2%). Format: functional. Background: In flow cytometry, cells or beads pass a laser one at a time.
Test [7] relates to KYSE-410. The test can be described thus: Cell cycle arrest in human KYSE410 cells assessed as accumulation at G1 phase at 5 uM after 24 to 48 hrs by propidium iodide staining based flow cytometry (reference value: 65.4%). Format: functional.
Test [8] deals with KYSE-410. Description: Cell cycle arrest in human KYSE410 cells assessed as accumulation at G2 phase at 5 uM after 24 to 48 hrs by propidium iodide staining based flow cytometry (reference value: 12.2%). Format: functional.
The subject of test [9] is KYSE-410. Description: Cell cycle arrest in human KYSE410 cells assessed as accumulation at S phase at 1 uM after 24 to 48 hrs by propidium iodide staining based flow cytometry (reference value: 22.3%). Format: functional.
Test [10] has as its system KYSE-410. The test can be described thus: Cell cycle arrest in human KYSE410 cells assessed as accumulation at G1 phase at 1 uM after 24 to 48 hrs by propidium iodide staining based flow cytometry (reference value: 65.4%). Format: functional.
For test [11], the system named is KYSE-410. Description: Cell cycle arrest in human KYSE410 cells assessed as accumulation at S phase at 5 uM after 24 to 48 hrs by propidium iodide staining based flow cytometry (reference value: 22.3%). Format: functional.

Where only a bound is given, the exact number is not on record here.

`O=C(Nc1ccc(F)cc1)c1cc(=O)[nH]c2cc(Br)ccc12`: the IC50 in test [1] and in test [2] was > 20 µM each time.

On to `O=C(Nc1cccc(F)c1)c1cc(=O)[nH]c2cc(-c3ccncc3)ccc12`, for which the IC50 in test [1] and in [2] was > 20 µM in each case.

On to `COc1ccc2c(C(=O)Nc3cc(F)cc(F)c3)cc(=O)[nH]c2n1`, for which the concentration for half-maximal inhibition (IC50) in test [1] and in test [2] was > 20 µM in each case.

Turning to `O=C(Nc1cccc(F)c1)c1cc(=O)[nH]c2cc(-c3ccccc3)ccc12`, the concentration for half-maximal inhibition (IC50) in [1] and in [2] was > 20 µM in each case.

As for `O=C(Nc1cccc(F)c1)c1cc(=O)n(O)c2ccccc12`, the IC50 in [1] and in test [2] was > 20 µM in each case.

Turning to `O=C(Nc1cccc(F)c1)c1cc(=O)[nH]c2cc(C3=CCOCC3)ccc12`, the IC50 (as a rule, the concentration that gives 50% inhibition) is 10.5 µM in [1]; 21.8 µM in [3]; 13.3 µM in test [4]; 8.8 µM in test [5]; 12.1 µM in test [2].

With `O=C(Nc1cccc(F)c1)c1cc(=O)[nH]c2cc(-c3ccccc3F)ccc12`, the 50% inhibitory concentration (IC50) in test [1] and in test [2] was > 20 µM each time.

With `COc1ccccc1NC(=O)c1ccnc2cc(Br)ccc12`, the half-maximal inhibitory concentration (IC50) in test [1] and in test [2] was > 20 µM in each case.

`O=C(Nc1cccc(F)c1)c1cc(=O)[nH]c2cc(C3CC3)ccc12`: the IC50 in test [1] and in test [2] was > 20 µM each time.

For the compound `CC(=O)c1ccc(-c2ccc3c(C(=O)Nc4cccc(F)c4)cc(=O)[nH]c3c2)cc1`, the IC50 in test [1] and in [2] was > 20 µM in each case.

As for `O=C(Nc1ccc(OC(F)(F)F)cc1)c1cc(=O)[nH]c2cc(Br)ccc12`, the IC50 in test [1] and in test [2] was > 20 µM each time.

`COc1ccc(OC)c(NC(=O)c2cc(=O)[nH]c3cc(Br)ccc23)c1`: the IC50 in test [1] and in test [2] was > 20 µM each time.

On to `O=C(Nc1cccc(OC(F)(F)F)c1)c1cc(=O)[nH]c2cc(Br)ccc12`, for which the figures for the concentration for half-maximal inhibition (IC50) in test [1] and in [2] were > 20 µM and 14 µM, respectively.

Take `Nc1ccc(-c2ccc3c(C(=O)Nc4cccc(F)c4)cc(=O)[nH]c3c2)cc1`: the IC50 in test [1] and in test [2] was > 20 µM in each case.

For the compound `O=C(Nc1cccc(F)c1)c1cc(=O)[nH]c2cc(-c3ccc(F)cc3)ccc12`, the half-inhibitory concentration (IC50) in [1] stood at 3.3 µM; in [3], 22.3 µM; in test [4], 16.6 µM; in test [5], 19.3 µM; in test [2], 10.3 µM.

As for `Cc1ccc(-c2ccc3c(C(=O)Nc4cccc(F)c4)cc(=O)[nH]c3c2)cc1`, the IC50 in test [1] and in test [2] was > 20 µM throughout.

With `O=C(Nc1cccc(F)c1)c1cc(=O)n(Cc2ccccc2)c2cc(Br)ccc12`, the IC50 in test [1] and in [2] was > 20 µM each time.

With `O=C(c1cc(=O)[nH]c2cc(Br)ccc12)N1CCCCC1`, the half-inhibitory concentration (IC50) in test [1] and in [2] was > 20 µM throughout.

`O=C(Nc1cccc(F)c1)c1cc(=O)[nH]c2cc(-c3ccc(F)c(CO)c3)ccc12`: the IC50 in test [1] and in [2] was > 20 µM in each case.

Take `C=Cc1ccc2c(C(=O)Nc3cccc(F)c3)cc(=O)[nH]c2c1`: the results for the 50% inhibitory concentration (IC50) in test [1] and in test [2] were 9.7 µM and 13.6 µM, respectively.

For the compound `O=C(Nc1cc(F)cc(F)c1)c1cc(=O)[nH]c2cc(F)ccc12`, the IC50 in test [1] and in test [2] was > 20 µM throughout.

Consider `C#Cc1ccc2c(C(=O)Nc3cccc(F)c3)cc(=O)[nH]c2c1`, for which the values for the IC50 in test [1] and in test [2] were 9.5 µM and 9.7 µM, respectively.

Consider `O=C(Nc1cccc(F)c1)c1cc(=O)[nH]c2cc(-c3ccc(F)nc3)ccc12`, for which the IC50 in [1] and in test [2] was > 20 µM in each case.

Consider `COc1ccc2c(C(=O)Nc3cc(F)cc(F)c3)cc(=O)[nH]c2c1`, for which the IC50 in test [1] and in test [2] was > 20 µM each time.

Turning to `O=C(Nc1cccc(F)c1)c1cc(=O)[nH]c2cc(-c3cccc(F)c3)ccc12`, the figures for the 50% inhibitory concentration (IC50) in test [1] and in [2] were 12 µM and 10.9 µM, respectively.

With `O=C(Nc1ccc(C(F)(F)F)cc1)c1cc(=O)[nH]c2cc(Br)ccc12`, the IC50 in test [1] and in test [2] was > 20 µM in each case.

In the case of `O=C(Nc1ccc(F)cc1)c1ccnc2cc(Br)ccc12`, the IC50 in test [1] and in [2] was > 20 µM in each case.

Consider `COc1cccc2c(C(=O)Nc3cc(F)cc(F)c3)cc(=O)[nH]c12`, for which the IC50 in [1] and in test [2] was > 20 µM each time.

Regarding `O=C(c1ccnc2cc(Br)ccc12)N1CCCCC1`, the IC50 in test [1] and in test [2] was > 20 µM each time.

Turning to `CCN(CC)CCCC(C)Nc1ccnc2cc(Cl)ccc12` (stereo not given) [CHLOROQUINE], the Activity in test [6] is given as 13.7%; in test [7], 64.3%; in test [8], 11.3%; in test [9], 20.7%; in test [10] it was 65.6%; in [11] it was 24.4%.

Take `O=C(Nc1ccc(Cl)cc1)c1cc(=O)[nH]c2cc(Br)ccc12`: the IC50 in test [1] and in [2] was > 20 µM each time.

Turning to `O=C(Nc1ccccn1)c1cc(=O)[nH]c2cc(Br)ccc12`, the Activity in [6] is 10.8%; in [7], 62.1%; in test [8], 18.5%; in test [9], 18.5%; in [10] it was 70.8%; in test [11], 19.5%. The concentration for half-maximal inhibition (IC50) in [1] was 11 µM; in [3], > 20 µM; in test [4], > 20 µM; in test [5] it was 21.3 µM; in [2], 9.8 µM.

For the compound `O=C(Nc1ccc(Cl)cc1)c1ccnc2cc(Br)ccc12`, the IC50 in [1] and in [2] was > 20 µM in each case.

As for `COc1cccc(NC(=O)c2cc(=O)[nH]c3cc(Br)ccc23)c1`, the 50% inhibitory concentration (IC50) in [1] and in test [2] was > 20 µM each time.

For the compound `COc1ccccc1NC(=O)c1cc(=O)[nH]c2cc(Br)ccc12`, the IC50 in test [1] and in test [2] was > 20 µM in each case.

As to `CC(C)(C)c1ccc(-c2ccc3c(C(=O)Nc4cccc(F)c4)cc(=O)[nH]c3c2)cc1`, the IC50 in test [1] and in [2] was > 20 µM each time.

`COc1ccc(-c2ccc3c(C(=O)Nc4cccc(F)c4)cc(=O)[nH]c3c2)cc1`: the half-inhibitory concentration (IC50) is > 20 µM in test [1] and 18 µM in test [2].

Take `O=C(Nc1cccc(Cl)c1)c1cc(=O)[nH]c2cc(Br)ccc12`: the half-maximal inhibitory concentration (IC50) in test [1] and in test [2] was > 20 µM throughout.

For the compound `O=C(Nc1cccc(C(F)(F)F)c1)c1cc(=O)[nH]c2cc(Br)ccc12`, the half-maximal inhibitory concentration (IC50) in test [1] and in test [2] was > 20 µM in each case.

As for `O=C(Nc1cc(F)cc(F)c1)c1cc(=O)[nH]c2c(O)cccc12`, the half-maximal inhibitory concentration (IC50) in test [1] and in test [2] was > 20 µM in each case.

As for `O=C(Nc1cccc(F)c1)c1cc(=O)[nH]c2cc(F)ccc12`, the IC50 in test [1] and in [2] was > 20 µM each time.

In the case of `O=C(Nc1cc(F)cc(F)c1)c1cc(=O)[nH]c2cc(Cl)ccc12`, the results for the IC50 in test [1] and in test [2] were 9 µM and 11 µM, respectively.

Regarding `COc1ccc(NC(=O)c2cc(=O)[nH]c3cc(Br)ccc23)cc1`, the half-maximal inhibitory concentration (IC50) in test [1] and in test [2] was > 20 µM throughout.

Consider `O=C(Nc1cc(F)cc(F)c1)c1cc(=O)[nH]c2cc(O)ccc12`, for which the IC50 in test [1] and in test [2] was > 20 µM each time.

With `O=C(Nc1cc(F)ccc1F)c1cc(=O)[nH]c2cc(Br)ccc12`, the IC50 in [1] and in [2] was > 20 µM in each case.

Regarding `Cc1cc(-c2ccc3c(C(=O)Nc4cccc(F)c4)cc(=O)[nH]c3c2)c(C)cc1F`, the IC50 in test [1] and in test [2] was > 20 µM throughout.

Regarding `O=C(Nc1cccc(F)c1)c1cc(=O)[nH]c2cc(-c3ccsc3)ccc12`, the Activity was 14.7% in [6]; 22.6% in test [7]; 54.9% in test [8]; 21.7% in test [9]; 63.6% in test [10]; 22.4% in test [11]. Further, the IC50 in test [1] amounted to 5.1 µM; in test [3] it was 13.4 µM; in test [4], 6.7 µM; in test [5] it was 4.5 µM; in test [2] it was 4.3 µM.

With `O=C(Nc1cccc(F)c1)c1cc(=O)[nH]c2cc(-c3cccnc3F)ccc12`, the values for the IC50 in [1] and in [2] were > 20 µM and 11.6 µM, respectively.

Regarding `O=C(Nc1cc(F)c(F)c(F)c1)c1cc(=O)[nH]c2cc(Br)ccc12`, the 50% inhibitory concentration (IC50) in test [1] and in [2] was > 20 µM throughout.

In the case of `O=C(Nc1cc(F)cc(F)c1)c1cc(=O)[nH]c2cc(C(F)(F)F)ccc12`, the half-inhibitory concentration (IC50) in [1] is 14.2 µM; in [2], 17.9 µM.

In the case of `O=C(Nc1ccc(F)cc1F)c1cc(=O)[nH]c2cc(Br)ccc12`, the IC50 in test [1] and in test [2] was > 20 µM throughout.
